This is an account of results in ChEMBL document CHEMBL1629649, “Multiple regulatory pathways associated with high-level ciprofloxacin and multidrug resistance in Salmonella enterica serovar enteritidis: involvement of RamA and other global regulators” (2009).

SMILES strings stand for the structures. ≈ marks a conversion by molar mass, not a printed value. Bounds are passed on as bounds.

Assay type in all cases: functional, Salmonella enterica subsp. enterica serovar Enteritidis
Experiment [1] relates to Salmonella enteritidis. Description: Antimicrobial activity against ciprofloxacin-resistant Salmonella enterica serovar enteritidis isolate 5408-cip harboring gyrA D87Y, gyrB E466D, parE V461G mutant gene by Etest.
The test system of experiment [2] is Salmonella enteritidis. Description: Antimicrobial activity against acrB::aph-deficient ciprofloxacin-resistant Salmonella enterica serovar enteritidis isolate 5408-cip harboring gyrA D87Y, gyrB E466D, parE V461G mutant gene by Etest. Summed up: (§1)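 Deletions (acrB, marA, soxS or ramA) were moved from SL1344 mutants into the isolates by P22 phage transduction. Transductants were selected on LB agar with 50 µg/ml kanamycin, and insertion of the kanamycin resistance gene was confirmed by PCR. MICs were then determined by Etest.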

The test system of experiment [3] is Salmonella enteritidis. As to the kind of experiment: Antimicrobial activity against acrB::aph-deficient ciprofloxacin-resistant Salmonella enterica serovar enteritidis isolate 104-cip harboring gyrA D87Y,S83F mutant gene by Etest. Summed up: as §1
In experiment [4] the test system is Salmonella enteritidis. Description: Antimicrobial activity against Salmonella enterica serovar enteritidis isolate 104 harboring gyrA D87Y mutant gene by Etest.
Experiment [5] concerns Salmonella enteritidis. As to the kind of experiment: Antimicrobial activity against Salmonella enterica serovar enteritidis isolate 104-cip harboring gyrA D87Y,S83F mutant gene by Etest.
The subject of experiment [6] is Salmonella enteritidis. Description: Antimicrobial activity against ramA::aph-deficient ciprofloxacin-resistant Salmonella enterica serovar enteritidis isolate 5408-cip harboring gyrA D87Y, gyrB E466D, parE V461G mutant gene by Etest. Summed up:
as §1

For experiment [7], the system named is Salmonella enteritidis. Description: Antimicrobial activity against marA::aph-deficient ciprofloxacin-resistant Salmonella enterica serovar enteritidis isolate 104-cip harboring gyrA D87Y,S83F mutant gene by Etest. Summed up:
as §1

The subject of experiment [8] is Salmonella enteritidis. As to the kind of experiment: Antimicrobial activity against Salmonella enterica serovar enteritidis isolate 5408 harboring gyrA D87Y mutant gene by Etest.
Experiment [9] relates to Salmonella enteritidis. Description: Antimicrobial activity against soxS::aph-deficient ciprofloxacin-resistant Salmonella enterica serovar enteritidis isolate 104-cip harboring gyrA D87Y,S83F mutant gene by Etest. Summed up: as §1
The subject of experiment [10] is Salmonella enteritidis. Description: Antimicrobial activity against acrB::aph-deficient Salmonella enterica serovar enteritidis isolate CUH60 harboring gyrA D87Y mutant gene by Etest. Summed up: as §1
In experiment [11] the test system is Salmonella enteritidis. Description: Antimicrobial activity against ciprofloxacin-resistant Salmonella enterica serovar enteritidis isolate 5408-cip harboring gyrB gene gyrA D87Y, parE V461G mutant gene by Etest. Summed up:
(§2)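 Wild-type alleles of the target genes were carried on plasmids and introduced into the ciprofloxacin-selected mutants by electrotransformation. Transformants were selected on LB agar with 50 µg/ml kanamycin at 37°C overnight. Quinolone MICs of the transformants were read by Etest strips alongside those of the parent and mutant strains.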

The subject of experiment [12] is Salmonella enteritidis. Description: Antimicrobial activity against Salmonella enterica serovar enteritidis isolate CUH52 by Etest.
The test system of experiment [13] is Salmonella enteritidis. Description: Antimicrobial activity against ciprofloxacin-resistant Salmonella enterica serovar enteritidis isolate 104-cip harboring gyrA gene by Etest. Summed up: as §2
Experiment [14] concerns Salmonella enteritidis. As to the kind of experiment: Antimicrobial activity against acrB::aph-deficient Salmonella enterica serovar enteritidis isolate 5408 harboring gyrA D87Y mutant gene by Etest. Summed up: as §1
Experiment [15] deals with Salmonella enteritidis. Description: Antimicrobial activity against acrB::aph-deficient Salmonella enterica serovar enteritidis isolate 51 harboring gyrA D87Y mutant gene by Etest. Summed up:
as §1

Experiment [16] has as its system Salmonella enteritidis. As to the kind of experiment: Antimicrobial activity against Salmonella enterica serovar enteritidis isolate 58 harboring gyrA D87Y mutant gene by Etest.
In experiment [17] the test system is Salmonella enteritidis. Description: Antimicrobial activity against ciprofloxacin-resistant Salmonella enterica serovar enteritidis isolate 5408-cip harboring gyrA gene, gyrB E466D, parE V461G mutant gene by Etest. Summed up: as §2
The test system of experiment [18] is Salmonella enteritidis. Description: Antimicrobial activity against ciprofloxacin-resistant Salmonella enterica serovar enteritidis isolate 5408-cip harboring parE gene gyrA D87Y, gyrB E466D mutant gene by Etest. Summed up: as §2
For experiment [19], the system named is Salmonella enteritidis. As to the kind of experiment: Antimicrobial activity against acrB::aph-deficient Salmonella enterica serovar enteritidis isolate 104 harboring gyrA D87Y mutant gene by Etest. Summed up:
as §1

The test system of experiment [20] is Salmonella enteritidis. Description: Antimicrobial activity against Salmonella enterica serovar enteritidis isolate CUH48 by Etest.
The test system of experiment [21] is Salmonella enteritidis. Description: Antimicrobial activity against acrB::aph-deficient Salmonella enterica serovar enteritidis isolate 4931 harboring gyrA D87Y mutant gene by Etest. Summed up:
as §1

Experiment [22] concerns Salmonella enteritidis. As to the kind of experiment: Antimicrobial activity against Salmonella enterica serovar enteritidis isolate 51 harboring gyrA D87Y mutant gene by Etest.
Experiment [23] concerns Salmonella enteritidis. Description: Antimicrobial activity against Salmonella enterica serovar enteritidis isolate 5408 harboring gyrA gene by Etest.
Experiment [24] concerns Salmonella enteritidis. Description: Antimicrobial activity against Salmonella enterica serovar enteritidis isolate NCTC 13349 by Etest.
The test system of experiment [25] is Salmonella enteritidis. As to the kind of experiment: Antimicrobial activity against Salmonella enterica serovar enteritidis isolate 104 harboring gyrA gene by Etest.
In experiment [26] the test system is Salmonella enteritidis. Description: Antimicrobial activity against Salmonella enterica serovar enteritidis isolate 54 harboring gyrA D87Y mutant gene by Etest.

The term MIC denotes the smallest concentration in the dilution series that meets the test's criterion for growth inhibition. A high value points to a less susceptible organism. On to `CN(C)[C@@H]1C(O)=C(C(N)=O)C(=O)[C@@]2(O)C(O)=C3C(=O)c4c(O)cccc4[C@@](C)(O)[C@H]3C[C@@H]12` [TETRACYCLINE], for which the MIC was 1.5 µg/mL (≈ 3.38 µM) in [1]; 0.094 µg/mL (≈ 0.212 µM) in [2]; 0.25 µg/mL (≈ 0.563 µM) in [3]; 1 µg/mL (≈ 2.25 µM) in experiment [4]; 12 µg/mL (≈ 27 µM) in experiment [5]; 1 µg/mL (≈ 2.25 µM) in [6]. Besides, the MIC in experiment [7] came to 1.5 µg/mL (≈ 3.38 µM); in experiment [8], 1 µg/mL (≈ 2.25 µM); in experiment [9], 0.75 µg/mL (≈ 1.69 µM).

In the case of `O=C(O)c1cn(C2CC2)c2cc(N3CCNCC3)c(F)cc2c1=O` [CIPROFLOXACIN], the MIC was 0.032 µg/mL (≈ 0.0966 µM) in experiment [10]; 3 µg/mL (≈ 9.05 µM) in experiment [11]; 0.016 µg/mL (≈ 0.0483 µM) in experiment [12]; 0.094 µg/mL (≈ 0.284 µM) in [13]; 0.5 µg/mL (≈ 1.51 µM) in [2]; 0.38 µg/mL (≈ 1.15 µM) in experiment [3]. In addition, the MIC was 0.047 µg/mL (≈ 0.142 µM) in experiment [14]; 0.032 µg/mL (≈ 0.0966 µM) in [15]; 0.125 µg/mL (≈ 0.377 µM) in experiment [16]; 1 µg/mL (≈ 3.02 µM) in experiment [17]; over 32 µg/mL in experiment [18]; 4 µg/mL (≈ 12.1 µM) in [6]. The MIC was found to be 0.032 µg/mL (≈ 0.0966 µM) in experiment [19]; 0.016 µg/mL (≈ 0.0483 µM) in [20]; 0.047 µg/mL (≈ 0.142 µM) in experiment [21]; 4 µg/mL (≈ 12.1 µM) in experiment [7]; 0.19 µg/mL (≈ 0.573 µM) in [22]; 0.032 µg/mL (≈ 0.0966 µM) in experiment [23]. Moreover, the MIC turned out to be 0.023 µg/mL (≈ 0.0694 µM) in [24], 0.047 µg/mL (≈ 0.142 µM) in experiment [25], 1.5 µg/mL (≈ 4.53 µM) in experiment [9] and 0.19 µg/mL (≈ 0.573 µM) in experiment [26].

In the case of `O=C(N[C@H](CO)[C@H](O)c1ccc([N+](=O)[O-])cc1)C(Cl)Cl` [CHLORAMPHENICOL], the MIC was found to be 16 µg/mL (≈ 49.5 µM) in experiment [1]; 0.5 µg/mL (≈ 1.55 µM) in experiment [2]; 0.75 µg/mL (≈ 2.32 µM) in experiment [3]; 2 µg/mL (≈ 6.19 µM) in [4]; 96 µg/mL (≈ 297 µM) in experiment [5]; 3 µg/mL (≈ 9.28 µM) in experiment [6]. Besides, the values for the MIC in experiment [7], in experiment [8] and in experiment [9] were 3 µg/mL (≈ 9.28 µM), 3 µg/mL (≈ 9.28 µM) and 1.5 µg/mL (≈ 4.64 µM), respectively.

As to `CC1(C)S[C@@H]2[C@H](NC(=O)[C@H](N)c3ccccc3)C(=O)N2[C@H]1C(=O)O` [AMPICILLIN], the MIC stood at 4 µg/mL (≈ 11.4 µM) in [1]; 0.094 µg/mL (≈ 0.269 µM) in experiment [2]; 0.125 µg/mL (≈ 0.358 µM) in experiment [3]; 1 µg/mL (≈ 2.86 µM) in experiment [4]; 16 µg/mL (≈ 45.8 µM) in [5]; 1 µg/mL (≈ 2.86 µM) in experiment [6]. Besides, the MIC in experiment [7] is 1.5 µg/mL (≈ 4.29 µM); in [8] it was 1 µg/mL (≈ 2.86 µM); in experiment [9], 0.5 µg/mL (≈ 1.43 µM).
